High-throughput results: PubChem, several laboratories
Only some compounds are listed: those with a hit (about 2.3% of all), similar ones and a draw of the others.
TPT1 inh: C. albicans TPT1 enzyme inhibition; recombinant caTPT1, FP RNA substrate dephosphorylation; inhibition, % at 5 µM; 300,000 tested, 0.81% active; AID 1962;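 active = inhibition above the mean of all tested compounds plus 3 SD, set per screening campaign, cut at about 24% in these data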
HNF4A DNA FP: change in binding of human HNF4 alpha to DNA; HNF4a-FITC DNA binding, fluorescence polarization, 1 h; P41235; 360,000 tested, 0.3% active; activity change, % at 10 µM; in the data active = activity change above about 30%, passing the limit was not always enough
Myeloid diff MLP: compounds promoting myeloid differentiation. ER-HoxA9 myeloid progenitors, lysozyme-GFP differentiation, flow cytometry. 360,000 tested, 1% active. calls only at 10 µM;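 active = normalized GFP-positive differentiation at or above the plate's own cutoff, the solvent-only control mean plus 3 SD; inconclusive = no clear call, values can overlap the other calls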;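 note: cells exposed to compound for four days before flow analysis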
CSN deneddyl inh: inhibitors of human CSN-mediated cullin deneddylation | Q92905 | Purified CSN, SCF-Nedd8-OG deneddylation, fluorescence polarization | inhibition, % at 12.5 µM | 360,000 tested, 0.38% active;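 active = pattern-corrected inhibition above about 35%, with an unprinted fluorescence ratio check between 0.5 and 1.5, limit read from the data, passing the limit was not always enough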
Target sequence (Q92905 whole entry, looked up, one chain of several): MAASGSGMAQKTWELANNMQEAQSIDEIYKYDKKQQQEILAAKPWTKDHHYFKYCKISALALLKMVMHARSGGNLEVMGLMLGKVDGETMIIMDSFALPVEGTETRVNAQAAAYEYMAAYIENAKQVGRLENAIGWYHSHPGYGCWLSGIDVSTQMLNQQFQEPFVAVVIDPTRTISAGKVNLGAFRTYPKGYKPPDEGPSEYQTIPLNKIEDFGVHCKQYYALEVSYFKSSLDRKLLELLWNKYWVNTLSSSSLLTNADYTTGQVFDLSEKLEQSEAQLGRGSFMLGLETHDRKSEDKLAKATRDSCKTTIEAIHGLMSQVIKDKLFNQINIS
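Material: purified human Csn5 enzyme expressed in HEK293T cells / Medium: Tris buffer pH 7.5, NaCl, DTT, Tween-20, trehalose, ovalbumin / Compound dosing: 12.5 µM single point / Schedule: 90 min incubation of compound, enzyme and substrate at room temperature / Signal: fluorescence polarization of the substrate / Control set: no-enzyme wells high, enzyme-with-substrate wells low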
Rpn11 inh: blocks the human proteasome subunit Rpn11; O00487; human 26S proteasome, Ub4-pepOG fluorescence polarization; 20S core pre-blocked with epoxomicin; inhibition, % at 20 µM; 360,000 tested, 0.59% active;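 active = inhibition at 20 µM, scaled to each plate's controls, above about 33%, limit read from the data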
Target sequence (O00487 whole entry, looked up): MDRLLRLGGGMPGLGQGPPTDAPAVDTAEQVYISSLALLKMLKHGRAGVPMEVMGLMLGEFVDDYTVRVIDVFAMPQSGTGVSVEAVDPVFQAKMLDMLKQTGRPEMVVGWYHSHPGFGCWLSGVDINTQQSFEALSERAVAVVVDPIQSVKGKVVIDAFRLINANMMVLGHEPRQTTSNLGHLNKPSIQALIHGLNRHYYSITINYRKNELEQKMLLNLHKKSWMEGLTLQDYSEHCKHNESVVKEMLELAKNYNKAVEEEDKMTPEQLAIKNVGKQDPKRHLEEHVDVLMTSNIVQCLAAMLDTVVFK
Myeloid diff: promotes myeloid progenitor differentiation; shares compounds with Myeloid diff MLP; ER-HoxA9 myeloid progenitors, GFP/Mac1 double-positive flow; 2,300 tested, 2% active; calls only; AID 651706;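 active = share of green or green-and-red cells above 9 and 9% in run 1 or 4 and 3% in run 2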
GFP autofluor: compound fluorescence in myeloid differentiation counter-screen | shares compounds with Myeloid diff MLP | ER-HoxA9 myeloid progenitors, no estrogen, GFP autofluorescence flow cytometry; vehicle wells 0%, positive control 100% | fluorescence response, % (concentration not given with the values) | 2,300 tested, 7.4% active;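 active = over 5% cells positive for green fluorescent reporter, or over 2% positive for both it and APC stain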
Of the large screens only hits and unclear results are named; the others gave an inactive call (follow-up assays come after a bar, where shown).

C/C(=N/NC(=O)c1cccc(C)c1)c1c(O)cc(C)oc1=O	none | Myeloid diff inactive | GFP autofluor inactive
CC1CC(C)CN(C(=O)CCC(=O)Nc2nnc(C3CCCCC3)s2)C1 (stereo not drawn)	none
COc1ccc(S(=O)(=O)NCc2ccc(C(=O)NCCN(C)Cc3ccccc3)cc2)cc1	none (no result: TPT1 inh)
CCOC(=O)c1cc(-c2ccccc2)sc1NC(=S)Nc1cc(C)ccn1	HNF4A DNA FP 47, Myeloid diff MLP active (not shown: Rpn11 inh) | Myeloid diff inactive | GFP autofluor inactive
OC[C@@H]1CN(Cc2ccccc2)C[C@H](n2cnc3c(NCc4ccco4)ncnc32)O1	Myeloid diff MLP active (no result: TPT1 inh) | Myeloid diff inactive | GFP autofluor inactive
COc1ccc(CC(=O)Nc2ccc(S(=O)(=O)Nc3ncccn3)cc2)cc1	Myeloid diff MLP active | Myeloid diff inactive | GFP autofluor inactive
CCO/N=C/C1=C(O)C(C(=O)OC)C(C)(C)CC1=O (stereo not drawn)	none
COc1ccc(NS(=O)(=O)c2ccc(N/N=C/c3ccc(N4CCOCC4)cc3)c([N+](=O)[O-])c2)cc1	none
CSc1ccccc1C(=O)C1CCCN(C(=O)NC(C)C)C1 (stereo not drawn)	none
O=C(Nc1ccccc1O)c1ccc(NS(=O)(=O)c2cccc3cccnc23)cc1	none | Myeloid diff inactive | GFP autofluor inactive
O=C(Nc1cccc(S(=O)(=O)N2CCCCCC2)c1)C1CCC1	none | Myeloid diff inactive | GFP autofluor inactive
COc1ccc(S(=O)(=O)N2CCN(CC(=O)NCCc3cccs3)CC2)cc1	none (no result: TPT1 inh)
CCC(C)C(NC(=O)C(Cc1ccc(O)cc1)NC(=O)OCc1ccccc1)C(=O)OC (stereo not drawn)	none (no result: TPT1 inh)
CN(CCO)c1cccc2c1S(=O)(=O)N[C@@H](Cc1ccccc1)CO2	none (no result: TPT1 inh, Rpn11 inh)
O=C(NCC(=O)N(c1cccnc1)C(C(=O)NC1CCCC1)c1cccs1)c1ccco1 (stereo not drawn)	none | Myeloid diff inactive | GFP autofluor 67
O=C(NCc1cccc(F)c1)c1cccc2c1C(=O)c1ccc(Cl)cc1S2(=O)=O	none (no result: TPT1 inh)
CNC[C@H](CC1CCCCC1)NC[C@H](CO)NCCc1cccc(C(F)(F)F)c1	Myeloid diff MLP active | Myeloid diff inactive | GFP autofluor inactive
O=C1C2C3C=CC(C2C(=O)N1C1CCCCC1)C1C2C(=O)N(C4CCCCC4)C(=O)C2C31 (stereo not drawn)	none
O=C(NN1C(=O)c2ccccc2NC1c1ccco1)c1ccccc1 (stereo not drawn)	Myeloid diff MLP active | Myeloid diff inactive | GFP autofluor inactive
CON(C)C(=O)CC1(CN(Cc2ccccc2)C(=O)OC(C)(C)C)CCCCC1	none (no result: TPT1 inh)
O=C(O)Cc1ccc(N2N=C(c3ccccc3)CC2=O)cc1	none (no result: TPT1 inh)
CCOc1ccccc1C(=O)N1CCN(c2cccc(Cl)c2)CC1	none | Myeloid diff inactive | GFP autofluor inactive
CCCCCCCCn1ccc(=N)cc1	Myeloid diff MLP inconclusive
CC1(C(=O)NS(=O)(=O)c2cccc(Cl)c2)CCN1C(=O)c1ccccc1CCc1ccccc1 (stereo not drawn)	none (no result: TPT1 inh)
Cn1ccc2c(N3CCCCCCC3)cc3c(c21)C1CCC3O1 (stereo not drawn)	Myeloid diff MLP active (no result: TPT1 inh) | Myeloid diff inactive | GFP autofluor inactive
Cn1c(=O)oc2cc(NC(=O)CCl)ccc21	none | Myeloid diff inactive | GFP autofluor inactive
CCN(CC)C(=O)C1=C(C)N(CCCN2CCCC2=O)C(=O)C(CC(=O)NCc2ccco2)C1 (stereo not drawn)	none (no result: TPT1 inh) | Myeloid diff inactive | GFP autofluor inactive
CNc1ccc(Br)cc(C(=O)/C=C/c2cccc(Cl)c2Cl)c1=O	none (no result: TPT1 inh)
OC1(c2ccccc2F)CCN(Cc2nnnn2Cc2ccc(F)cc2)CC1	Myeloid diff MLP active | Myeloid diff inactive | GFP autofluor inactive
O=C(O)COc1ccccc1C(Nc1cccnc1)c1cc(Cl)c2cccnc2c1O (stereo not drawn)	none (no result: TPT1 inh)
Cn1c(-c2ccccc2)c[n+]2c1-c1ccccc1C2	none | Myeloid diff active | GFP autofluor inactive
CC[C@H]1O[C@H](C)CC2=C1C(=O)OC(C)(C)O2	none (no result: TPT1 inh, Rpn11 inh)
CC(Oc1ccc(-c2ccccc2)c(F)c1)c1ccn(S(=O)(=O)c2ccc(F)cc2)n1 (stereo not drawn)	none | Myeloid diff inactive | GFP autofluor inactive
Cn1cc(CC(=O)N2CCN(c3ccc(Cl)cc3)CC2)c2ccccc21	none | Myeloid diff inactive | GFP autofluor inactive
C[C@@H](C(=O)CC(=O)OC(C)(C)C)[C@@H](O)c1ccccc1	none
CCOC(=O)CCn1nc(-c2ccc(Cl)cc2)cc1N	none
COc1ccc(-c2cc3ccccc3n2CC(O)CN2CCC(C)CC2)cc1 (stereo not drawn)	none | Myeloid diff inactive | GFP autofluor inactive
Cc1cc(C)cc(OCC(=O)NN2Cc3ccccc3C2=N)c1	none
COC(=O)c1c(NC(=O)/C=C/C(=O)O)sc(Cc2ccccc2)c1C	none
COc1ccc(N2CC(C(=O)OCC(=O)c3ccc(C)cc3)CC2=O)cc1 (stereo not drawn)	Myeloid diff MLP active | Myeloid diff inactive | GFP autofluor inactive
Nc1cccc2c1C(=O)N(C(=O)c1ccco1)C2=O	none
Cc1c(NC(=O)C2CCN(S(=O)(=O)c3ccc(Cl)cc3)CC2)c(=O)n(-c2ccccc2)n1C	none
O=S(=O)(c1ccc(=S)[nH]c1)N1CCCC1	Myeloid diff MLP active (no result: TPT1 inh) | Myeloid diff inactive | GFP autofluor 62
O=C(COc1ccccc1)Nc1nc2cc3c(cc2s1)OCCO3	none | Myeloid diff inactive | GFP autofluor inactive
CCCNC(=O)c1cc(S(=O)(=O)N2CCc3ccccc32)cn1C	none
CCCNC(=O)C1(C)CCN(CCOc2ccc(Cl)cc2)C1 (stereo not drawn)	none (no result: TPT1 inh)
O=C(CSc1nnc(SCc2ccc(Cl)cc2)s1)N/N=C/c1ccccc1C(=O)O	none
NC1=NC[C@H](Cc2ccccc2)N1CCCCC1CCCCC1	none
COc1ccccc1NS(=O)(=O)c1ccc(Cl)c(NC(=O)c2sc3cc(Cl)ccc3c2Cl)c1	none (no result: Myeloid diff MLP)
CC(=O)c1ccc(NC(=O)CSc2nnc(-c3ccco3)c(-c3ccco3)n2)cc1	none
O=C1NC(=S)S/C1=C\C=C\c1ccc([N+](=O)[O-])o1	Myeloid diff MLP inconclusive (not shown: TPT1 inh, Rpn11 inh)
Cc1ncc(CO)c(CNc2ccc(-c3nc4ccccc4[nH]3)cc2)c1O	none (no result: TPT1 inh)
O=C(Cc1ccccc1)N/N=C/c1ccc([N+](=O)[O-])s1	Myeloid diff MLP active | Myeloid diff inactive | GFP autofluor inactive
CN(CCOc1ccccc1)CC(=O)Nc1cc([N+](=O)[O-])ccc1Cl	none
